Rows were chosen to be rich in hits. Some 3.7% of all compounds tested hit in one or more screens of this group.
FGF22 binding – binders of recombinant human FGF22 by thermal shift; activity (Tm shift, normalised), % at 9.99 µM; AID 651658; SYPRO orange fluorescence; percent of sucrose octasulfate shift, DMSO zero; hit rate 1.5% among 340,000;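 active means mean Tm shift, scaled 0 neutral to 100 positive control, at about 1.3% or above, every replicate too, limit read from the data; inconclusive means no clear call, values can overlap the other calls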
ERAP1 inh – blocks human ERAP1 aminopeptidase activity; Q9NZ08; recombinant ERAP1, Leu-AMC fluorescence, 60 min; inhibition, % at 10.7 µM; hit rate 0.15% among 340,000;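 active means mean replicate inhibition of at least 30%, or all replicates individually reaching that 30% level; inactive means mean below 30% and not every replicate reaching it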;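 further: 0% = neutral control wells and 100% = L-leucinethiol positive control wells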
Target sequence (Q9NZ08 whole entry, looked up): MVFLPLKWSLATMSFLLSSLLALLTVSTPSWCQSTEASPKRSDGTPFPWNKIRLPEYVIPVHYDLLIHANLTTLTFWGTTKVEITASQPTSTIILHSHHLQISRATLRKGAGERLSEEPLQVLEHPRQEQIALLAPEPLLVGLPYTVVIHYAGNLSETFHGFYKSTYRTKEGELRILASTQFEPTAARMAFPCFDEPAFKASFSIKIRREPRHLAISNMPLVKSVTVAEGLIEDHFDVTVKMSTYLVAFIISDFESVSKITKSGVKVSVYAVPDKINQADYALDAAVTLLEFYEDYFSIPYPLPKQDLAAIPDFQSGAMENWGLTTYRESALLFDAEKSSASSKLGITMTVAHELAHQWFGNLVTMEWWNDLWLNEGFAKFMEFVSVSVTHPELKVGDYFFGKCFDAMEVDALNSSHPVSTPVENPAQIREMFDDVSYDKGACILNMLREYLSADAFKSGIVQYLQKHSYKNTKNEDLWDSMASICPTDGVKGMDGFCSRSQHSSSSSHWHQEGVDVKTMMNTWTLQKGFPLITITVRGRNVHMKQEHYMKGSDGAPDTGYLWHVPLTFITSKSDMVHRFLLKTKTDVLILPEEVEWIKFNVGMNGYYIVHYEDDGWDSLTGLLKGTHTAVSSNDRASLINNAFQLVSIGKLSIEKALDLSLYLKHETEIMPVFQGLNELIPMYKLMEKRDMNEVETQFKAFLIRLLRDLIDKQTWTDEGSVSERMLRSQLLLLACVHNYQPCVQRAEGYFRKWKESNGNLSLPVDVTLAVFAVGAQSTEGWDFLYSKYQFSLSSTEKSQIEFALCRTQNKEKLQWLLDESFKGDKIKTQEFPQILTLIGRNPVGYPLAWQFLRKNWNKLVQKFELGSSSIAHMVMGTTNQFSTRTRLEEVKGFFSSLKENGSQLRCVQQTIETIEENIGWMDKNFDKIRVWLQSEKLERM
E-selectin induc – E-selectin induction on HUVECs; P16581; HUVEC E-selectin immunofluorescence imaging; normalized: neutral wells 0, TNF-alpha wells 100; activation, % at 7.58 µM; hit rate 0.37% among 260,000; AID 686992;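 active means mean E-selectin-positive cell signal at least 10% of the positive control, reached in at least 60% of replicates, without over 20% cell loss; inconclusive means no rule given, readout overlaps actives, possibly toxicity-flagged; inactive means the rest, including those meeting only one limit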
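Read-out: % PE-positive cells | Test system: HUVEC | Doses: One compound dose added by pin transfer | Buffer or medium: EGM-2 over gelatin coat | Signal: Immunofluorescence imaging | Benchmarks: TNF-alpha, DMSO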
DENV2 CPE rescue – protects cells from dengue virus 2 cytopathic effect; AID 651640; CPE inhibition, % at 9.99 µM; DENV2-infected cells, cytopathic effect rescue, plate reader; hit rate 1.7% among 350,000; in the data active means CPE inhibition above about 20%, passing the limit was not always enough; inconclusive means no clear call, values can overlap the other calls; tested in BHK-21 cells;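 further: 0% = median of neutral control wells and 100% = median of positive control wells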
CFTR F508del cor – correctors of CFTR F508del function in bronchial epithelial cells | hit rate 0.36% among 350,000 | CFBE cells, YFP halide quenching; stimulated with forskolin plus potentiator P3; % fluorescence drop versus neutral controls | activity (quench increase), % at 7.58 µM | AID 720511;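 active means mean added fluorescence quench of at least 8% versus neutral control, with both replicates also reaching 8%; inconclusive means only one of the mean or replicate conditions met; inactive means mean below 8% and not both replicates reaching 8%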;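 further: cells transiently co-express mutant CFTR-F508del with the halide-sensitive YFP; corrector assay measuring rescue of mutant channel to the surface after 24 h compound exposure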
An asterisk follows results filed as active; ? = inconclusive; / = no result shown; ! = not active in a repeat.

SMILES	FGF22 binding	ERAP1 inh	E-selectin induc	DENV2 CPE rescue	CFTR F508del cor
O=C1c2ccccc2C(=O)N1CC(=O)N1c2ccccc2Sc2ccccc21	0	5	/	1	-1
Cc1nnc(SCC(=O)N2CCN(C(=O)c3ccco3)CC2)n1C	0	6	2	-3	1
CO[C@@H]1CN(C)C(=O)c2cc(NC(=O)C3CCOCC3)ccc2OC[C@@H](C)N(S(=O)(=O)c2ccc(C)cc2)C[C@H]1C	0	-2	/	-3	1
O=C(CCSc1ccc(Br)cc1)Nc1cccnc1	44*	2	/	/	1
C#CCNC(=O)C[C@@H]1C[C@@]2(C(=O)OC)CCCCC=C2N(CCC2=CCCCC2)C1=O	0	1	0	?	2
COc1ccc2c3c(n(C)c2c1)[C@H](CO)N(CC1CC1)CC31CN(C(=O)CC2CC2)C1	0	-3	1	-2	-1
O=C(CSc1nnc(-c2ccco2)o1)N1CCN(c2ccccc2)CC1	43*	2	12	2	-2
COc1cccc(NC(=O)N[C@H]2C=C[C@H](CC(=O)N3CCN(C)CC3)O[C@H]2CO)c1	/	-2	-1	0	0
COc1cccc2c1OCC(C(=O)O)C2 (stereo unspecified)	43*	3	/	3	-1
CC(C)Nc1ccc(Nc2ccnc3cc4ccccc4cc23)cc1	-1	-3	/	-2	27*
C[C@H]1CCCCO[C@H](CN(C)Cc2ccc(Cl)c(Cl)c2)[C@@H](C)CN([C@@H](C)CO)C(=O)c2cc(NS(=O)(=O)c3ccc(F)cc3)ccc2O1	0	0	0	22*	5
Cc1ccc(C(C)(C)C)cc1S(=O)(=O)N1CC(=O)Nc2ccccc21	0	2	/	-2	0
COCCOC(=O)c1[nH]c2c(c1C)C(=O)CC(c1cccs1)C2 (stereo unspecified)	0	-2	/	0	13*
N#Cc1cccc(-c2ccc([C@H]3[C@H](CO)N4CCCCN(C(=O)Nc5ccc(F)cc5)C[C@@H]34)cc2)c1	0	-2	-1	9	2
COc1ccccc1NC(=S)NCCc1ccc(S(N)(=O)=O)cc1	46*	-1	/	4	-1
CCCCC1=CC2=CC(=O)C(C)(OC(=O)CC)C(=O)C2=CN1c1cccc(C#N)c1 (stereo unspecified)	0	6	1	26*	-2
O=C(Nc1nccs1)c1ccccn1	43*	2	5	7	-3
Cc1ccc(S(=O)(=O)Nc2ccc3c(c2)C(=O)N([C@@H](C)CO)C[C@@H](C)[C@@H](CN(C)CC2CC2)OCCCC[C@@H](C)O3)cc1	0	-16	0	63*!	4
C[C@@H]1CN([C@@H](C)CO)C(=O)c2cc(C#CC3(O)CCCC3)cnc2O[C@@H]1CN(C)C(=O)Nc1ccc2c(c1)OCO2	0	-1	0	7	3
CCCn1c(N)c(Sc2ccc(C)cc2)c(=O)n(CCC)c1=O	43*	0	0	-2	-1
Cc1ccc(S(=O)(=O)N(C)C[C@@H]2OCCCC[C@@H](C)Oc3ccc(NS(=O)(=O)c4c(C)noc4C)cc3C(=O)N([C@H](C)CO)C[C@H]2C)cc1	-1	-1	/	62*	1
O=C(CN1CCOCC1)N1CCCCN2[C@@H](CO)[C@H](c3ccc(C#Cc4ccccc4F)cc3)[C@@H]2C1	/	/	1	/	3
O=C(C[C@H]1C[C@@H]2c3cc(NS(=O)(=O)c4ccc(F)cc4)ccc3O[C@@H]2[C@H](CO)O1)NCc1ccccn1	0	-2	0	1	-1
Cc1cccc(NS(=O)(=O)c2ccc3c(c2)NC(=O)CC(=O)N3)c1	0	2	0	-2	-1
C[C@@H]1CN([C@@H](C)CO)C(=O)c2cccc(NC(=O)C3CCOCC3)c2O[C@H]1CN(C)Cc1ccc(C(=O)Nc2ccccc2N)cc1	-1	-2	0	11	-1
SMILES	FGF22 binding	ERAP1 inh	E-selectin induc	DENV2 CPE rescue	CFTR F508del cor
COc1ccc(NC(=O)C2CC(=O)N=C(N)S2)cc1 (stereo unspecified)	43*	0	/	1	-1
C/C=C/c1ccc([C@@H]2[C@@H](CNC(=O)CC3CC3)N(C(C)=O)[C@H]2CO)cc1	/	/	0	-1	-4
CNCC(C)COc1ccccc1OCc1ccccc1 (stereo unspecified)	0	3	/	64*	1
COc1cc2cc(CCCOC(=O)CCC(=O)O)oc(=O)c2cc1OC	0	/	0	28*	0
O=C1CNC(=S)N1Cc1ccc(Cl)cc1	0	1	1	4	-1
Cc1cc(C)n2cc(CSc3ccc(Br)cc3)nc2n1	43*	-4	0	-7	-1
CCN(C(=O)CSc1nnc(C)n1-c1ccc(C)cc1)c1c(N)n(Cc2ccccc2)c(=O)[nH]c1=O	0	-2	0	3	20*
COc1ccc(-c2cc(=O)c3c(O)cc(O)cc3o2)cc1	0	-1	1	-7	9.8*
O=C(C[C@H]1C[C@H]2c3cc(NC(=O)C4CCC4)ccc3O[C@H]2[C@@H](CO)O1)NCCN1CCCCC1	0	0	0	-11	3
CO[C@H]1CN(C)C(=O)c2cc(NC(=O)Nc3cccc(F)c3)ccc2OC[C@H](C)N(C)C[C@H]1C	0	-5	0	29*	-2
CN(C)S(=O)(=O)c1cccc2c1C(=O)c1ccccc1C2=O	1	5	/	23*	-1
C[C@H]1CCCCO[C@@H](CN(C)Cc2ccncc2)[C@@H](C)CN([C@@H](C)CO)C(=O)c2cc(NS(=O)(=O)c3ccccc3)ccc2O1	0	-5	/	-4	-2
CCCNC(=O)C[C@H]1CC[C@@H]2[C@H](COC[C@H](O)CN2C(=O)CC)O1	0	0	0	83*	-2
CO[C@@H]1CN(C)C(=O)c2ccc(NS(=O)(=O)c3cccc(F)c3)cc2OC[C@@H](C)N(C(=O)Cc2cccnc2)C[C@H]1C	0	-2	0	82*	1
C[C@@H]1CN([C@H](C)CO)C(=O)c2cccc(NC(=O)c3ccncc3)c2O[C@H]1CN(C)S(=O)(=O)c1ccccc1	0	-2	32*	?	1
COc1ccc(-c2sc3cc(OC)c(OC)cc3c2C#CC(C)(C)O)cc1	0	0	0	24*	3
O=C1NC(c2ccc(-c3ccccc3[N+](=O)[O-])o2)C(C(=O)c2ccccc2)C(O)(C(F)(F)F)N1 (stereo unspecified)	43*	-1	/	/	0
C[C@@H]1CCC[C@]2(O[C@@H](CCO)C[C@@H](O)[C@@H]2O)O1	0	-1	0	34*	5
O=C(/C=C/c1ccccn1)c1ccc(Br)cc1O	0	-1	105*	5	/
N#Cc1cccc(-c2ccc3c(c2)[C@H]2[C@H](CCN2C(=O)c2ccncc2)[C@H](CO)N3)c1	0	/	1	8	1
COCCCN=C1NN=C(c2cc(C)n(Cc3ccccc3Cl)c2C)CS1	43*	-2	1	0	9.1*
COc1ccc2c3c(n(C)c2c1)[C@@H](CO)N(C(=O)Nc1c(C)noc1C)CC31CCN(CC2CC2)CC1	0	1	0	-3	1
O=S(=O)(c1ccccc1)N1CCN(c2ccnc3cc(Cl)ccc23)CC1	/	1	3	1	2
CCOC(=O)c1c(/N=C/C2=C(O)CC(C)(C)CC2=O)sc(C(C)=O)c1C	43*	3	-3	/	-1
CC(C)[C@H](NC(=O)OC(C)(C)C)C(=O)NCC1CCC(C(=O)N[C@@H](Cc2ccccc2)C(=O)O)CC1 (stereo partly specified)	0	1	/	40*	1

Screening results from PubChem BioAssay.
